Test results as given in ChEMBL document CHEMBL1123038, “Potential neuroleptic agents. 3. Chemistry and antidopaminergic properties of substituted 6-methoxysalicylamides” (J Med Chem, 1985).

Columns and labels:
Type in all cases: functional
Details in all cases: ip
Rattus norvegicus [1] = experiment: Compound was evaluated in vivo for antagonist activity against apomorphine induced behavioral syndrome such as Hyperactivity in rat after intraperitoneal administration; activity value ranges from 0.14-0.18
Rattus norvegicus [2] = experiment: Compound was evaluated in vivo its antagonist activity against apomorphine induced behavioral syndrome such as Stereotypy in rat after intraperitoneal administration; activity value ranges from 0.74-0.87
Outline: (§1)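 Male Sprague-Dawley rats (275–325 g) got compound ip (saline, or acetic acid/distilled water vehicle) 60 min ahead of sc apomorphine 1 mg/kg given into the neck. Stereotypy strength was scored 5, 20, 40 and 60 min after apomorphine. […] It was computed by Theil's method with Sen tie correction, using 5–6+ dose levels and 6–8 animals per dose.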

Rattus norvegicus [3] = experiment: Compound was evaluated in vivo its antagonist activity against apomorphine induced behavioral syndrome such as Stereotypy in rat after intraperitoneal administration; activity value ranges from 0.89-1.02; outline: as §1
Rattus norvegicus [4] = experiment: Compound was evaluated in vivo for antagonist activity against apomorphine induced behavioral syndrome such as Hyperactivity in rat after intraperitoneal administration; activity value ranges from 1.15-1.26
Rattus norvegicus [5] = experiment: Compound was evaluated in vivo for antagonist activity against apomorphine induced behavioral syndrome such as Hyperactivity in rat after intraperitoneal administration; activity value ranges from 0.11-0.13
Outline: (§2)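 Male Sprague-Dawley rats (275–325 g) received test compound ip (in saline, or acetic acid plus distilled water) 60 min before apomorphine 1 mg/kg sc into the neck. Behaviour was scored at 5, 20, 40 and 60 min after apomorphine.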

Rattus norvegicus [6] = experiment: Compound was evaluated in vivo its antagonist activity against apomorphine induced behavioral syndrome such as Stereotypy in rat after intraperitoneal administration; activity value ranges from 0.24-0.25; outline: as §1
Rattus norvegicus [7] = experiment: Compound was evaluated in vivo its antagonist activity against apomorphine induced behavioral syndrome such as Stereotypy in rat after intraperitoneal administration; activity value ranges from 0.65-0.66; outline: as §1
Rattus norvegicus [8] = experiment: Compound was evaluated in vivo for antagonist activity against apomorphine induced behavioral syndrome such as Hyperactivity in rat after intraperitoneal administration; activity value ranges from 0.42-0.43
Rattus norvegicus [9] = experiment: Compound was evaluated in vivo its antagonist activity against apomorphine induced behavioral syndrome such as Stereotypy in rat after intraperitoneal administration; activity value ranges from 2.0-2.0; outline: as §1
Rattus norvegicus [10] = experiment: Compound was evaluated in vivo for antagonist activity against apomorphine induced behavioral syndrome such as Hyperactivity in rat after intraperitoneal administration; activity value ranges from 1.07-1.15
Rattus norvegicus [11] = experiment: Compound was evaluated in vivo its antagonist activity against apomorphine induced behavioral syndrome such as Stereotypy in rat after intraperitoneal administration; activity value ranges from 6.5-6.8; outline: as §1
Rattus norvegicus [12] = experiment: Compound was evaluated in vivo for antagonist activity against apomorphine induced behavioral syndrome such as Hyperactivity in rat after intraperitoneal administration; activity value ranges from 6.0-6.2
Rattus norvegicus [13] = experiment: Compound was evaluated in vivo for antagonist activity against apomorphine induced behavioral syndrome such as Hyperactivity in rat after intraperitoneal administration; activity value ranges from 0.19-0.20
Rattus norvegicus [14] = experiment: Compound was evaluated in vivo its antagonist activity against apomorphine induced behavioral syndrome such as Stereotypy in rat after intraperitoneal administration activity value ranges from 0.81-0.95; outline: as §1
Rattus norvegicus [15] = experiment: Compound was evaluated in vivo for antagonist activity against apomorphine induced behavioral syndrome such as Hyperactivity in rat after intraperitoneal administration; activity value ranges from 5.2-6.9
Rattus norvegicus [16] = experiment: Compound was evaluated in vivo its antagonist activity against apomorphine induced behavioral syndrome such as Stereotypy in rat after intraperitoneal administration; activity value ranges from 15.1-15.8; outline: as §1
Rattus norvegicus [17] = experiment: Compound was evaluated in vivo for antagonist activity against apomorphine induced behavioral syndrome such as Hyperactivity in rat after intraperitoneal administration; activity value ranges from 2.7-3.8
Rattus norvegicus [18] = experiment: Compound was evaluated in vivo its antagonist activity against apomorphine induced behavioral syndrome such as Stereotypy in rat after intraperitoneal administration; activity value ranges from 2.4-2.7; outline: as §1
Rattus norvegicus [19] = experiment: Compound was evaluated in vivo for antagonist activity against apomorphine induced behavioral syndrome such as Hyperactivity in rat after intraperitoneal administration; activity value ranges from 0.65-0.85
Rattus norvegicus [20] = experiment: Compound was evaluated in vivo its antagonist activity against apomorphine induced behavioral syndrome such as Stereotypy in rat after intraperitoneal administration; activity value ranges from 1.8-2.2; outline: as §1
Rattus norvegicus [21] = experiment: Compound was evaluated in vivo for antagonist activity against apomorphine induced behavioral syndrome such as Hyperactivity in rat after intraperitoneal administration; activity value ranges from 0.46-0.49
Rattus norvegicus [22] = experiment: Compound was evaluated in vivo its antagonist activity against apomorphine induced behavioral syndrome such as Stereotypy in rat after intraperitoneal administration; activity value ranges from 13.8-14.1; outline: as §1
Rattus norvegicus [23] = experiment: Compound was evaluated in vivo for antagonist activity against apomorphine induced behavioral syndrome such as Hyperactivity in rat after intraperitoneal administration; activity value ranges from 0.78-1.07
Rattus norvegicus [24] = experiment: Compound was evaluated in vivo its antagonist activity against apomorphine induced behavioral syndrome such as Stereotypy in rat after intraperitoneal administration; activity value ranges from 0.56-0.95; outline: as §1
Rattus norvegicus [25] = experiment: Compound was evaluated in vivo for antagonist activity against apomorphine induced behavioral syndrome such as Hyperactivity in rat after intraperitoneal administration; activity value ranges from 0.45-0.49
Rattus norvegicus [26] = experiment: Compound was evaluated in vivo its antagonist activity against apomorphine induced behavioral syndrome such as Stereotypy in rat after intraperitoneal administration; activity value ranges from 7.6-8.3; outline: as §1
Rattus norvegicus [27] = experiment: Compound was evaluated in vivo for antagonist activity against apomorphine induced behavioral syndrome such as Hyperactivity in rat after intraperitoneal administration; activity value ranges from 0.36-0.43
Rattus norvegicus [28] = experiment: Compound was evaluated in vivo for antagonist activity against apomorphine induced behavioral syndrome such as Hyperactivity in rat after intraperitoneal administration; activity value ranges from 0.054-0.055
Rattus norvegicus [29] = experiment: Compound was evaluated in vivo its antagonist activity against apomorphine induced behavioral syndrome such as Stereotypy in rat after intraperitoneal administration; activity value ranges from 0.30-0.33; outline: as §1
Rattus norvegicus [30] = experiment: Compound was evaluated in vivo its antagonist activity against apomorphine induced behavioral syndrome such as Stereotypy in rat after intraperitoneal administration; activity value ranges from 2.82-3.02; outline: as §1
Rattus norvegicus [31] = experiment: Compound was evaluated in vivo for antagonist activity against apomorphine induced behavioral syndrome such as Hyperactivity in rat after intraperitoneal administration; activity value ranges from 1.58-1.78
Rattus norvegicus [32] = experiment: Compound was evaluated in vivo for antagonist activity against apomorphine induced behavioral syndrome such as Hyperactivity in rat after intraperitoneal administration; activity value ranges from 0.27-0.35; outline: as §2
Rattus norvegicus [33] = experiment: Compound was evaluated in vivo its antagonist activity against apomorphine induced behavioral syndrome such as Stereotypy in rat after intraperitoneal administration
Rattus norvegicus [34] = experiment: Compound was evaluated in vivo for antagonist activity against apomorphine induced behavioral syndrome such as Hyperactivity in rat after intraperitoneal administration; activity value ranges from 0.11-0.16
Rattus norvegicus [35] = experiment: Compound was evaluated in vivo its antagonist activity against apomorphine induced behavioral syndrome such as Stereotypy in rat after intraperitoneal administration; activity value ranges from 0.52-0.55; outline: as §1

**Q.** What does the source list for `CCCc1ccc(OC)c(C(=O)NC[C@@H]2CCCN2CC)c1O`?
**A.** ED50 (Rattus norvegicus [1]): 0.16 µmol/kg; ED50 (Rattus norvegicus [2]): 0.79 µmol/kg

**Q.** For `CCN1CCC[C@H]1CNC(=O)c1c(OC)ccc(C)c1O`, which ED50 (Rattus norvegicus [3]) is on record?
**A.** The ED50 was 0.95 µmol/kg.

**Q.** And the ED50 (Rattus norvegicus [4])?
**A.** Its ED50 is 1.23 µmol/kg.

**Q.** With `CCc1ccc(OC)c(C(=O)NC[C@@H]2CCCN2CC)c1O` as the molecule, how does the ED50 (Rattus norvegicus [5]) read?
**A.** The ED50 was 0.12 µmol/kg.

**Q.** And the ED50 (Rattus norvegicus [6])?
**A.** Its ED50 is 0.25 µmol/kg.

**Q.** For `CCCN1CCC[C@H]1CNC(=O)c1c(OC)ccc(Br)c1O`, which ED50 (Rattus norvegicus [7]) is on record?
**A.** The ED50 was 0.66 µmol/kg.

**Q.** And the ED50 (Rattus norvegicus [8])?
**A.** Its ED50 is 0.43 µmol/kg.

**Q.** With `CCN1CCC[C@H]1CNC(=O)c1c(OC)ccc(I)c1OC` as the molecule, how does the ED50 (Rattus norvegicus [9]) read?
**A.** The ED50 was 2.1 µmol/kg.

**Q.** And the ED50 (Rattus norvegicus [10])?
**A.** Its ED50 is 1.12 µmol/kg.

**Q.** How did the ED50 (Rattus norvegicus [11]) turn out when `CCN1CCC[C@H]1CNC(=O)c1c(O)ccc(Br)c1OC` was run?
**A.** Its ED50 is 6.6 µmol/kg.

**Q.** And the ED50 (Rattus norvegicus [12])?
**A.** The ED50 was 6.2 µmol/kg.

**Q.** Which ED50 (Rattus norvegicus [13]) does the source give for `CCN1CCC[C@H]1CNC(=O)c1c(OC)ccc(Cl)c1O` here?
**A.** Its ED50 is 0.2 µmol/kg.

**Q.** And the ED50 (Rattus norvegicus [14])?
**A.** The ED50 was 0.87 µmol/kg.

**Q.** Which ED50 (Rattus norvegicus [15]) does the source give for `CCN1CCC[C@H]1CNC(=O)c1c(OC)ccc(Cl)c1OC` here?
**A.** Its ED50 is 6.3 µmol/kg.

**Q.** What does the source list for `CCCN1CCC[C@H]1CNC(=O)c1c(OC)ccc(Br)c1OC`?
**A.** ED50 (Rattus norvegicus [16]): 15.5 µmol/kg; ED50 (Rattus norvegicus [17]): 3.4 µmol/kg

**Q.** With `CCN1CCC[C@H]1CNC(=O)c1c(O)ccc(Cl)c1OC` as the molecule, how does the ED50 (Rattus norvegicus [18]) read?
**A.** Its ED50 is 2.5 µmol/kg.

**Q.** What about the ED50 (Rattus norvegicus [19]) of the same molecule?
**A.** Its ED50 is 0.78 µmol/kg.

**Q.** For `CCOc1c(Br)ccc(OC)c1C(=O)NC[C@@H]1CCCN1CC`, which ED50 (Rattus norvegicus [20]) is on record?
**A.** The ED50 was 1.9 µmol/kg.

**Q.** And the ED50 (Rattus norvegicus [21])?
**A.** Its ED50 is 0.47 µmol/kg.

**Q.** Which results are given for `CCc1ccc(OC)c(C(=O)NC[C@@H]2CCCN2CC)c1OC`?
**A.** ED50 (Rattus norvegicus [22]): 14.1 µmol/kg; ED50 (Rattus norvegicus [23]): 0.95 µmol/kg

**Q.** What does the source list for `CCc1ccc(O)c(C(=O)NC[C@@H]2CCCN2CC)c1OC`?
**A.** ED50 (Rattus norvegicus [24]): 0.79 µmol/kg; ED50 (Rattus norvegicus [25]): 0.47 µmol/kg

**Q.** `CCN1CCC[C@H]1CNC(=O)c1c(O)cccc1OC` was tested. Which ED50 (Rattus norvegicus [26]) did it give?
**A.** Its ED50 is 7.8 µmol/kg.

**Q.** And the ED50 (Rattus norvegicus [27])?
**A.** Its ED50 is 0.4 µmol/kg.

**Q.** With `CCN1CCC[C@H]1CNC(=O)c1c(OC)ccc(Br)c1O` (stereo in doubt; 11) as the molecule, how does the ED50 (Rattus norvegicus [28]) read?
**A.** Its ED50 is 0.055 µmol/kg.

**Q.** And the ED50 (Rattus norvegicus [29])?
**A.** The ED50 was 0.32 µmol/kg.

**Q.** With `CCN1CCC[C@H]1CNC(=O)c1c(OC)ccc(Br)c1O` (stereo in doubt; 26) as the molecule, how does the ED50 (Rattus norvegicus [30]) read?
**A.** The ED50 was 0.32 µmol/kg.

**Q.** And the ED50 (Rattus norvegicus [31])?
**A.** The ED50 was 0.055 µmol/kg.

**Q.** With `O=C(CCCN1CCC(O)(c2ccc(Cl)cc2)CC1)c1ccc(F)cc1` [HALOPERIDOL] as the molecule, how does the ED50 (Rattus norvegicus [32]) read?
**A.** The ED50 was 0.29 µmol/kg.

**Q.** What about the ED50 (Rattus norvegicus [33]) of the same molecule?
**A.** Its ED50 is 0.27 µmol/kg.

**Q.** Which ED50 (Rattus norvegicus [34]) does the source give for `CCN1CCC[C@H]1CNC(=O)c1c(OC)ccc(I)c1O` [IOLOPRIDE] here?
**A.** The ED50 was 0.15 µmol/kg.

**Q.** What about the ED50 (Rattus norvegicus [35]) of the same molecule?
**A.** The ED50 was 0.54 µmol/kg.
